In ChEMBL document CHEMBL4316581, “Efforts in redesigning the antileukemic drug 6-thiopurine: decreasing toxic side effects while maintaining efficacy” (Medchemcomm, 2019):

Tests used:
[1] = target: T1, UDP-glucose 6-dehydrogenase (Rattus norvegicus, UniProt O70199); assay: Inhibition of UDPGDH in rat hepatocytes after 20 to 120 secs by UV/Vis spectrophotometric analysis; format: cell-based
T1 sequence (O70199 whole entry): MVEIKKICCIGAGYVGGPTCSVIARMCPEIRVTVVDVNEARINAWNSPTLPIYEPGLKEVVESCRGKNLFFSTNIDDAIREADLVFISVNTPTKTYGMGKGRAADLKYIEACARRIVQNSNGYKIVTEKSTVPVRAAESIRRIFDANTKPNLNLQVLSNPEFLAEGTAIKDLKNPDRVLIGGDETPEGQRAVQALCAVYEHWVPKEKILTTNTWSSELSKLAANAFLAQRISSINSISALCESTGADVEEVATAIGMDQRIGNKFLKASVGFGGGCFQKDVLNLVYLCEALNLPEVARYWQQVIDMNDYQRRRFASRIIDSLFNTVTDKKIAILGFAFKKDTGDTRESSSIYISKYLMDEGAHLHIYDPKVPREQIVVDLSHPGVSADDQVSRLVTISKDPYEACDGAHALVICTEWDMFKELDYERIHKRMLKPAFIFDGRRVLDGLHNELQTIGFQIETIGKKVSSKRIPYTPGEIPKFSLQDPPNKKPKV
Outline: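 Purified UDPGDH (0.1 unit/mL) was assayed spectrophotometrically at 340 nm and 25 °C in 150 mM Gly-Gly with saturating 3 mM NAD+. UDPG was varied (0.1, 0.05, 0.025, 0.02 mM) at several inhibitor concentrations. After 2 min thermal equilibration, the initial absorbance-versus-time rate was recorded. Runs were in triplicate; averaged slopes were plotted to derive inhibition values.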

REH = assay: Cytotoxicity against human REH cells assessed as reduction in cell viability […] by Alamar Blue assay; format: functional, cell-based
[2] = target: T2, UDP-glucuronosyltransferase 1A1 (Rattus norvegicus, UniProt Q64550); assay: Inhibition of UGT1A in rat hepatocytes assessed as decrease in bilirubin monoglucuronide level at 75 uM preincubated for 2 mins followed by UDPGA addition measured after 45 mins by HPLC analysis; format: ADME, cell-based; details: 0.75 h
T2 sequence (Q64550 whole entry): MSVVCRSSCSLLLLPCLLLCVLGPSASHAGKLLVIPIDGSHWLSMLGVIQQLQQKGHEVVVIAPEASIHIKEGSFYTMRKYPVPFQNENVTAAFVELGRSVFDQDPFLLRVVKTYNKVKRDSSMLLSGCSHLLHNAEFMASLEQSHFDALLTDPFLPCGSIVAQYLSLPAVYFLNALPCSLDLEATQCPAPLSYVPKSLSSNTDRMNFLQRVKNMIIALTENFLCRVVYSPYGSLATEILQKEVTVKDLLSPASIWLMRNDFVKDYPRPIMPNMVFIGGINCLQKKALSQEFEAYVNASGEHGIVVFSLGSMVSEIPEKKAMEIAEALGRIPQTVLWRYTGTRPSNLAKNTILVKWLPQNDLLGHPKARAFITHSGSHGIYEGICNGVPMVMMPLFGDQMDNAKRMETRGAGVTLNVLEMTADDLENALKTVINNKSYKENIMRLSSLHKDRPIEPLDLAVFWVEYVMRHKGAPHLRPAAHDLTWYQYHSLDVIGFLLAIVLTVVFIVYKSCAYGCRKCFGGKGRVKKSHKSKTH
Outline: (§1)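 Rat liver microsomes (100 µg protein/mL) were used, with alamethicin 22 µg/mL, bilirubin 10 µM and MgCl2 0.88 mM in 50 mM potassium phosphate pH 7.4, at 37 °C with shaking under minimal light. Purine or no-purine control was preincubated 2 min before UDPGA (3.5 mM) started the reaction. Reactions were stopped with ice-cold methanol containing 200 mM ascorbic acid and centrifuged. Unconjugated bilirubin and mono- and diglucuronides were quantified by gradient HPLC against bilirubin calibration curves over a 45-min time course.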

[3] = target: T3, UDPGDH (UDP-glucose 6-dehydrogenase) (Rattus norvegicus, UniProt O70199); assay: Inhibition of UDPGDH in rat hepatocytes assessed as increase in unconjugated bilirubin level at 25 uM preincubated for 2 mins followed by UDPGA addition measured after 45 mins by HPLC analysis relative to control; format: cell-based; details: probe bilirubin (readout: unconjugated bilirubin level); outline: as §1
T3 sequence (O70199 whole entry): T1 sequence (O70199 whole entry)

[4] = target: T3, UDPGDH (UDP-glucose 6-dehydrogenase); assay: Inhibition of UDPGDH in rat hepatocytes assessed as decrease in bilirubin monoglucuronide level at 50 uM preincubated for 2 mins followed by UDPGA addition measured after 45 mins by HPLC analysis relative to control; format: cell-based; details: probe bilirubin (readout: bilirubin monoglucuronide level); outline: as §1
[5] = target: T2, UDP-glucuronosyltransferase 1A1; assay: Inhibition of UGT1A in rat hepatocytes assessed as decrease in bilirubin diglucuronide level at 75 uM preincubated for 2 mins followed by UDPGA addition measured after 45 mins by HPLC analysis; format: ADME, cell-based; details: 0.75 h; outline: as §1
[6] = target: T3, UDPGDH (UDP-glucose 6-dehydrogenase); assay: Inhibition of UDPGDH in rat hepatocytes assessed as decrease in bilirubin diglucuronide level at 25 uM preincubated for 2 mins followed by UDPGA addition measured after 45 mins by HPLC analysis relative to control; format: cell-based; details: probe bilirubin (readout: bilirubin diglucuronide level); outline: as §1
[7] = target: T3, UDPGDH (UDP-glucose 6-dehydrogenase); assay: Inhibition of UDPGDH in rat hepatocytes assessed as decrease in bilirubin diglucuronide level at 50 uM preincubated for 2 mins followed by UDPGA addition measured after 45 mins by HPLC analysis relative to control; format: cell-based; details: probe bilirubin (readout: bilirubin diglucuronide level); outline: as §1
[8] = target: T2, UDP-glucuronosyltransferase 1A1; assay: Inhibition of UGT1A in rat hepatocytes preincubated for 2 mins followed by UDPGA addition measured after 45 mins by HPLC analysis; format: ADME, cell-based; outline: as §1
[9] = target: T3, UDPGDH (UDP-glucose 6-dehydrogenase); assay: Inhibition of UDPGDH in rat hepatocytes assessed as decrease in bilirubin monoglucuronide level at 25 uM preincubated for 2 mins followed by UDPGA addition measured after 45 mins by HPLC analysis relative to control; format: cell-based; details: probe bilirubin (readout: bilirubin monoglucuronide level); outline: as §1
[10] = target: T2, UDP-glucuronosyltransferase 1A1; assay: Inhibition of UGT1A in rat hepatocytes assessed as increase in unconjugated bilirubin level at 75 uM preincubated for 2 mins followed by UDPGA addition measured after 45 mins by HPLC analysis; format: ADME, cell-based; details: 0.75 h; outline: as §1
[11] = target: T1, UDP-glucose 6-dehydrogenase; assay: Inhibition of UDPGDH in rat hepatocytes assessed as decrease in bilirubin diglucuronide level at 5 to 10 uM preincubated for 2 mins followed by UDPGA addition measured after 45 mins by HPLC analysis; format: cell-based; details: 0.75 h; outline: as §1
[12] = target: T2, UDP-glucuronosyltransferase 1A1; assay: Inhibition of UGT1A in rat hepatocytes assessed as decrease in bilirubin monoglucuronide level at 10 uM after 45 mins in presence of UDPGA by HPLC analysis; format: ADME, cell-based; details: 0.75 h; outline: as §1
[13] = target: T2, UDP-glucuronosyltransferase 1A1; assay: Inhibition of UGT1A in rat hepatocytes assessed as decrease in bilirubin diglucuronide level at 10 uM after 45 mins in presence of UDPGA by HPLC analysis; format: ADME, cell-based; details: 0.75 h; outline: as §1
[14] = target: T4, UGT1A (UDP-glucuronosyltransferase 1A1) (Rattus norvegicus, UniProt Q64550); assay: Inhibition of UGT1A in rat hepatocytes assessed as decrease in bilirubin diglucuronide level at 10 uM preincubated for 2 mins followed by UDPGA addition measured after 45 mins by HPLC analysis relative to control; format: ADME, cell-based; details: probe bilirubin (readout: bilirubin diglucuronide level); outline: as §1
T4 sequence (Q64550 whole entry): T2 sequence (Q64550 whole entry)

[15] = target: T4, UGT1A (UDP-glucuronosyltransferase 1A1); assay: Inhibition of UGT1A in rat hepatocytes assessed as decrease in bilirubin monoglucuronide level at 10 uM preincubated for 2 mins followed by UDPGA addition measured after 45 mins by HPLC analysis relative to control; format: ADME, cell-based; details: probe bilirubin (readout: bilirubin monoglucuronide level); outline: as §1
[16] = target: T1, UDP-glucose 6-dehydrogenase; assay: Inhibition of UDPGDH in rat hepatocytes assessed as decrease in bilirubin monoglucuronide level at 10 uM preincubated for 2 mins followed by UDPGA addition measured after 45 mins in presence of regorafenib by HPLC analysis; format: cell-based; details: 0.75 h
[17] = target: T3, UDPGDH (UDP-glucose 6-dehydrogenase); assay: Inhibition of UDPGDH in rat hepatocytes assessed as decrease in bilirubin diglucuronide level at 10 uM preincubated for 2 mins followed by UDPGA addition measured after 45 mins by HPLC analysis relative to control; format: cell-based; details: probe bilirubin (readout: bilirubin diglucuronide level); outline: as §1
[18] = target: T1, UDP-glucose 6-dehydrogenase; assay: Inhibition of UDPGDH in rat hepatocytes assessed as increase in unconjugated bilirubin level at 5 uM preincubated for 2 mins followed by UDPGA addition measured after 45 mins by HPLC analysis relative to control; format: cell-based; set-up: scale not given: the % may be the effect or the level left; details: 0.75 h; outline: as §1
[19] = target: T3, UDPGDH (UDP-glucose 6-dehydrogenase); assay: Inhibition of UDPGDH in rat hepatocytes assessed as decrease in bilirubin monoglucuronide level at 5 uM preincubated for 2 mins followed by UDPGA addition measured after 45 mins by HPLC analysis relative to control; format: cell-based; details: probe bilirubin (readout: bilirubin monoglucuronide level); outline: as §1
[20] = target: T1, UDP-glucose 6-dehydrogenase; assay: Inhibition of UDPGDH in rat hepatocytes assessed as increase in unconjugated bilirubin level at 10 uM preincubated for 2 mins followed by UDPGA addition measured after 45 mins by HPLC analysis relative to control; format: cell-based; set-up: scale not given: the % may be the effect or the level left; details: 0.75 h; outline: as §1
[21] = target: T3, UDPGDH (UDP-glucose 6-dehydrogenase); assay: Inhibition of UDPGDH in rat hepatocytes assessed as decrease in bilirubin diglucuronide level at 5 uM preincubated for 2 mins followed by UDPGA addition measured after 45 mins by HPLC analysis relative to control; format: cell-based; details: probe bilirubin (readout: bilirubin diglucuronide level); outline: as §1
[22] = target: T3, UDPGDH (UDP-glucose 6-dehydrogenase); assay: Inhibition of UDPGDH in rat hepatocytes assessed as decrease in bilirubin monoglucuronide level at 10 uM preincubated for 2 mins followed by UDPGA addition measured after 45 mins by HPLC analysis relative to control; format: cell-based; details: probe bilirubin (readout: bilirubin monoglucuronide level); outline: as §1
[23] = target: T1, UDP-glucose 6-dehydrogenase; assay: Inhibition of UDPGDH in rat hepatocytes assessed as decrease in bilirubin diglucuronide level at 10 uM after 45 mins in presence of UDPGA by HPLC analysis; format: cell-based; details: 0.75 h; outline: as §1
[24] = target: T1, UDP-glucose 6-dehydrogenase; assay: Inhibition of UDPGDH in rat hepatocytes assessed as decrease in bilirubin diglucuronide level at 10 uM preincubated for 2 mins followed by UDPGA addition measured after 45 mins in presence of regorafenib by HPLC analysis; format: cell-based; details: 0.75 h

Sc1ncnc2[nH]c(Br)nc12
Ki [1]: 192 µM
IC50 (REH): 9.54 µM

Sc1ncnc2[nH]c(Cl)nc12
Ki [1]: 163 µM
IC50 (REH): 3.95 µM

Sc1ncnc2nc[nH]c12 [MERCAPTOPURINE ANHYDROUS]
inhibition (INH) [2]: Not Active
inhibition at 0.75 h, 25 µM [3]: 19%
inhibition at 0.75 h, 50 µM [4]: 28%
inhibition (INH) [5]: Not Active
Ki [1]: 288 µM
inhibition at 0.75 h, 25 µM [6]: 12%
IC50 (REH): 2.94 µM
inhibition at 0.75 h, 50 µM [7]: 26%
Ki [8]: > 100 µM
inhibition at 0.75 h, 25 µM [9]: 19%
inhibition (INH) [10]: Not Active
inhibition (INH) [11]: Active

CNC(=O)c1cc(Oc2ccc(NC(=O)Nc3ccc(Cl)c(C(F)(F)F)c3)c(F)c2)ccn1 [REGORAFENIB]
inhibition (INH) [12]: Active
inhibition (INH) [13]: Active
inhibition at 0.75 h, 10 µM [14]: 96%
inhibition at 0.75 h, 10 µM [15]: 89%

Oc1nc2c(S)ncnc2[nH]1
Ki [1]: 14 µM
IC50 (REH): 9.91 µM
Ki [8]: > 100 µM

O=c1[nH]c(=S)c2nc[nH]c2[nH]1
Ki [1]: 54 µM
IC50 (REH): > 10 µM
Ki [8]: > 100 µM

O=c1[nH]c(=S)c2[nH]c(=O)[nH]c2[nH]1
inhibition (INH) [2]: Not Active
inhibition (INH) [16]: Active
inhibition at 0.75 h, 10 µM [17]: 86%
inhibition (INH) [5]: Not Active
Activity [18]: 31%
Ki [1]: 7 µM
inhibition at 0.75 h, 5 µM [19]: 71%
IC50 (REH): > 10 µM
Activity [20]: 42%
inhibition at 0.75 h, 5 µM [21]: 76%
inhibition at 0.75 h, 10 µM [22]: 81%
inhibition (INH) [23]: Not Active
inhibition (INH) [24]: Active
Ki [8]: > 100 µM
inhibition (INH) [10]: Not Active
inhibition (INH) [11]: Active

Fc1nc2c(S)ncnc2[nH]1
Ki [1]: 215 µM
IC50 (REH): 4.71 µM

COc1cccc2c1C(=O)c1c(O)c3c(c(O)c1C2=O)C[C@@](O)(C(=O)CO)C[C@@H]3O[C@H]1C[C@H](N)[C@H](O)[C@H](C)O1 [DOXORUBICIN]
IC50 (REH): 0.285 µM
